Read-outs that look alike come from different tables or passages of the source.
Legend:
[1] = Safety and tolerability in healthy subjects; format: in vivo, human; conditions: single and multiple doses
In short: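 Healthy adults got single rising oral doses or 3 once-weekly oral doses, versus placebo. Physical exams, vital signs and 12-lead ECGs (QTc, PR) were done before dosing, after dosing and at the poststudy visit. So were labs (hematology, serum chemistry including transaminases, urinalysis). Glucometer readings were taken often over 24 h after each single dose or the last multiple dose. Adverse experiences were graded for intensity, duration, seriousness, outcome and drug relation.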

[2] = format: in vivo; conditions: male, human, plasma, po
In short: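 In an alternating-panel design (panels A and B), each panel had 6 active and 2 placebo subjects. Single oral doses of 0.5–400 mg were given after an overnight fast, with at least 2 weeks of washout. Blood went into K2EDTA and was spun at 1000–1300g, 4–10°C, for 10 min, then stored at –20°C. Plasma was extracted liquid-liquid with a stable-isotope internal standard and assayed by LC/MS/MS with turbo ionspray (range 1.0–1000 ng/mL). Parameters came from individual concentration-time curves at actual sampling times.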

plasma DPP-4 activity [3] = conditions: lean mice, 0.3 mg/kg dose; cited from earlier work
[4] = ref unpublished data; cited from earlier work
[5] = format: in vivo, human; conditions: for fe, fraction of dose excreted in urine: Day 15, 168-hour collection; for half-life / CL renal: male, human, oral; for half-life: plasma; for CL renal: urine and plasma
In short: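 Serial panels got 10, 25, 50 or 100 mg orally once weekly on days 1, 8 and 15, with 6 active and 2 placebo per panel. Plasma was assayed by LC/MS/MS (LLOQ 1.0 ng/mL). Urine was fortified with 0.2% Tween 20, protein-precipitated and assayed by LC/MS/MS (range 40.0–40,000 ng/mL). Ae is the sum of concentration × volume per interval, fe is Ae/dose and CLr is Ae/AUC. Accumulation is the day 15/day 1 GMR with 90% CI from a log-transformed mixed-effects model.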

[6] = Study 1 panel C: effect of a high-fat breakfast on single-dose pharmacokinetics; format: in vivo, human; conditions: single dose 10 mg
In short: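 Panel C had 8 subjects, 6 on 10 mg test compound and 2 on placebo, in a 2-period fixed sequence. Dosing was fasted in period 1 and after a standard high-fat breakfast (55.6 g fat, 55 g carbohydrate, 31.1 g protein) in period 2. Washout was at least 2 weeks. Plasma was assayed by LC/MS/MS (LLOQ 1.0 ng/mL). Log-transformed parameters were compared fed/fasted as GMR with 90% CI.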

plasma DPP-4 activity [7] = molecular target: T1, plasma DPP-4 activity (Homo sapiens, UniProt P27487); experiment: PK/PD Emax model of DPP-4 inhibition vs omarigliptin plasma concentration; format: in vivo
T1 sequence (P27487 39-766): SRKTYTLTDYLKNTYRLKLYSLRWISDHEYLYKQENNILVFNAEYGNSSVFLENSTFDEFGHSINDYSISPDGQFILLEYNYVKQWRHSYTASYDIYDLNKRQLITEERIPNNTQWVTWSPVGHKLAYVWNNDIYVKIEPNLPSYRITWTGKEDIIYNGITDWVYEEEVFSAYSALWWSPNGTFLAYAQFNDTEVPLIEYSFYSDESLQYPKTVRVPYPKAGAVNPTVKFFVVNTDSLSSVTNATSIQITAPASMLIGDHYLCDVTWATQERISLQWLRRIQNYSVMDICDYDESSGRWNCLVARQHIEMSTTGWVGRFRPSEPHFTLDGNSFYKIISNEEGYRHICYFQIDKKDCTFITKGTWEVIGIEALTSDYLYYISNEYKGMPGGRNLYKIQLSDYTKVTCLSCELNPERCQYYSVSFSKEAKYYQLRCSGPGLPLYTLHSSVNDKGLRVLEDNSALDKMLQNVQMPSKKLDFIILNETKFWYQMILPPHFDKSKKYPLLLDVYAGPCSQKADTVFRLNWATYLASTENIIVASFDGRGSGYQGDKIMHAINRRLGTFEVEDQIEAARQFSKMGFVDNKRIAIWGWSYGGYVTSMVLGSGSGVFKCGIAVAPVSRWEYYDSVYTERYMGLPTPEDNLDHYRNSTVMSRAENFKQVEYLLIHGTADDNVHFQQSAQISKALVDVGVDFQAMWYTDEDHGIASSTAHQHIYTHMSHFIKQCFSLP

plasma DPP-4 activity [8] = molecular target: T1, plasma DPP-4 activity; experiment: Study 1: inhibition of plasma DPP-4 activity after single doses; format: in vivo
In short: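 Healthy subjects got single oral doses of 0.5–400 mg or placebo. Blood went into EDTA tubes and was spun at 1700g for 10 min at 4°C, then stored at –20°C or below. Plasma was incubated with glycyl-prolyl-paranitroanilide, and absorbance increase at 390 nm was read from 4 to 14 min (LOQ 0.6 mOD/min). Inhibition is the % change from the period-1 predose baseline. The 168-h values came from a linear mixed-effects model (treatment fixed, subject random).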

[9] = ref unpublished data; cited from earlier work; remark: listed apart in the source
active GLP-1 = experiment: Study 2: weighted average augmentation; format: in vivo, human; conditions: healthy subjects (abstract)
In short: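 Once-weekly oral dosing ran days 1, 8 and 15 against placebo. On day 15, standard meals were given at 4 and 10 h post-dose, with the 4-h sample drawn before the meal. Plasma active GLP-1 (7-36 and 7-37 amides) was measured by electrochemiluminescent immunoassay. Capture was with an antibody to amino acid 7, and detection with antibodies to the C-terminal residues 36/37. WAA was taken through 2 h after each meal and analysed by ANOVA versus placebo.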

[10] = PK/QTc relationship: linear mixed-effects model of QTcF vs plasma concentration; format: in vivo, human; conditions: Cmax of 10 μM
In short: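 In study 1, single rising oral doses ran from 0.5 to 400 mg under fasting. ECGs came from 5-lead cardiac telemetry and 12-lead recordings, paired with PK sampling. The averaged triplicate QTcF at each time point (dependent) was matched to plasma drug concentration (independent). These were fitted by a linear mixed-effects model with slope and intercept, and the slope was tested against zero. Prolongation was predicted from the fitted slope.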

[11] = rats and dogs; cited from earlier work

Tmax [2]: 0.75 to 4 h
Cmax ([2]; 0.5 mg): 6.5 nM
Tmax ([2]; 0.5 mg): 0.75 h
AUC(0-inf) ([2]; 1.5 mg): 1.7 µM·h
Cmax ([2]; 1.5 mg): 20.7 nM
Tmax ([2]; 1.5 mg): 1 h
AUC(0-inf) ([2]; 5 mg): 5.3 µM·h
Cmax ([2]; 5 mg): 88.2 nM
Tmax ([2]; 5 mg): 2 h
AUC(0-inf) ([2]; 12.5 mg): 12 µM·h
Cmax ([2]; 12.5 mg): 219 nM
Tmax ([2]; 12.5 mg): 4 h
AUC(0-inf) ([2]; 25 mg): 22.5 µM·h
Cmax ([2]; 25 mg): 484 nM
Tmax ([2]; 25 mg): 0.75 h
AUC(0-inf) ([2]; 50 mg): 41.6 µM·h
Cmax ([2]; 50 mg): 904 nM
Tmax ([2]; 50 mg): 1.5 h
AUC(0-inf) ([2]; 100 mg): 86.9 µM·h
Cmax ([2]; 100 mg): 2210 nM
Tmax ([2]; 100 mg): 0.75 h
AUC(0-inf) ([2]; 200 mg): 162 µM·h
Cmax ([2]; 200 mg): 3850 nM
Tmax ([2]; 200 mg): 1.5 h
AUC(0-inf) ([2]; 400 mg): 335 µM·h
Cmax ([2]; 400 mg): 9290 nM
Tmax ([2]; 400 mg): 1 h
fe, fraction of dose excreted in urine ([5]; 10 mg once weekly): 70.1 (14.1) %
fe, fraction of dose excreted in urine ([5]; 25 mg once weekly): 57.5 (15.7) %
fe, fraction of dose excreted in urine ([5]; 50 mg once weekly): 73.6 (4.3) %
fe, fraction of dose excreted in urine ([5]; 100 mg once weekly): 72.2 (7.7) %
steady state achieved following the second dosing ([5]; all treatments 10 to 100 mg once weekly): more than 80%
half-life ([5]; 10 mg): 83.2 h
half-life ([5]; 25 mg): 66.7 h
half-life ([5]; 50 mg): 48.3 h
half-life ([5]; 100 mg): 41.7 h
CL renal [5]: 26.7 to 35 mL/min
CL renal ([5]; 10 mg): 33.3 mL/min
CL renal ([5]; 25 mg): 26.7 mL/min
CL renal ([5]; 50 mg): 31.7 mL/min
CL renal ([5]; 100 mg): 35 mL/min
difference in overall absorption in the presence and absence of a high-fat breakfast [6]: No difference
Hill slope γ (plasma DPP-4 activity [7]; Emax model, single doses, SE 0.03): 1.1
Emax (plasma DPP-4 activity [7]; read-out: Emax, maximum inhibition of plasma DPP-4 activity): 96.8%
percentage inhibition of DPP-4 activity 168 hours postdose (point estimate) (plasma DPP-4 activity [8]; single dose 0.5 mg): 32.2%
percentage inhibition of DPP-4 activity 168 hours postdose (point estimate) (plasma DPP-4 activity [8]; single dose 400 mg): 96.7%
Structure (SMILES): CS(=O)(=O)n1cc2c(n1)CN([C@H]1CO[C@H](c3cc(F)ccc3F)[C@@H](N)C1)C2 [omarigliptin]
tolerability ([1]; healthy adults): generally well tolerated
clinical or laboratory adverse experiences of hypoglycemia [1]: no reports
serious clinical or laboratory adverse experiences or discontinuation because of a clinical adverse experience [1]: No subject
inhibition of plasma DPP-4 activity (plasma DPP-4 activity [3]): ~85%
permeability [4]: high
solubility [9]: high
increase in weighted average postprandial active GLP-1 (active GLP-1): ~2 fold
margin to the clinical dose of 25 mg [10]: ~20 fold
bioavailability [11]: nearly complete
